Measurements reported in ChEMBL document CHEMBL3232844, “Synthesis and structure activity relationships of schweinfurthin indoles” (2014).

Key:
Type in all cases: functional
[1] = Cytotoxicity against human UO31 cells
Summary of the method: (§1)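 Cell line run as part of the 60-cell-line screening panel; growth inhibition was reported as a GI50 for each line.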

[2] = system: HCT-116; test: Cytotoxicity against human HCT116 cells
Summary of the method: (§2)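 Tested in a 60-cell-line human tumor panel screen; the read-out is growth inhibition, reported as GI50 for each cell line.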

[3] = system: CCRF-CEM; test: Cytotoxicity against human CCRF-CEM cells
[4] = system: COLO 205; test: Cytotoxicity against human COLO205 cells; summary of the method: as §2
[5] = system: IGROV-1; test: Cytotoxicity against human IGROV1 cells; summary of the method: as §2
[6] = system: T47D; test: Cytotoxicity against human T47D cells; summary of the method: as §1
[7] = system: SK-MEL-5; test: Cytotoxicity against human SK-MEL-5 cells; summary of the method: as §2
[8] = system: MCF7; test: Cytotoxicity against human MCF7 cells; summary of the method: as §2
[9] = system: HOP-62; test: Cytotoxicity against human HOP62 cells; summary of the method: as §2
[10] = system: KM12; test: Cytotoxicity against human KM12 cells; summary of the method: as §2
[11] = system: CAKI-1; test: Cytotoxicity against human Caki1 cells; summary of the method: as §2
[12] = system: NCI-H322M; test: Cytotoxicity against human NCI-H322M cells; summary of the method: as §2
[13] = Cytotoxicity against human OVCAR4 cells; summary of the method: as §2
[14] = system: NCI-H460; test: Cytotoxicity against human NCI-H460 cells; summary of the method: as §2
[15] = Cytotoxicity against human OVCAR8 cells; summary of the method: as §2
[16] = Cytotoxicity against human UACC62 cells; summary of the method: as §1
[17] = system: NCI-H226; test: Cytotoxicity against human NCI-H226 cells; summary of the method: as §2
[18] = system: NCI-H23; test: Cytotoxicity against human NCI-H23 cells; summary of the method: as §2
[19] = Cytotoxicity against human HCT15 cells; summary of the method: as §2
[20] = system: SF-268; test: Cytotoxicity against human SF268 cells; summary of the method: as §2
[21] = system: HCC 2998; test: Cytotoxicity against human HCC2998 cells; summary of the method: as §2
[22] = system: DU-145; test: Cytotoxicity against human DU145 cells; summary of the method: as §2
[23] = system: K562; test: Cytotoxicity against human K562 cells; summary of the method: as §2
[24] = system: HL-60(TB); test: Cytotoxicity against human HL-60(TB) cells
Summary of the method: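 Tested within the NCI 60-cell-line screen, with GI50 as the read-out. Values are the average of two independent experiments. The lowest concentration tested was 10 nM.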

[25] = system: MDA-MB-468; test: Cytotoxicity against human MDA-MB-468 cells; summary of the method: as §2
[26] = system: LOX IMVI; test: Cytotoxicity against human LOXIMVI cells; summary of the method: as §2
[27] = Cytotoxicity against human NCI-ADR-RES cells; summary of the method: as §2
[28] = system: PC-3; test: Cytotoxicity against human PC3 cells; summary of the method: as §2
[29] = system: A549; test: Cytotoxicity against human A549 cells; summary of the method: as §2
[30] = system: MDA-MB-435; test: Cytotoxicity against human MDA-MB-435 cells; summary of the method: as §2
[31] = system: SF-539; test: Cytotoxicity against human SF539 cells; summary of the method: as §2
[32] = system: SK-MEL-2; test: Cytotoxicity against human SK-MEL-2 cells; summary of the method: as §2
[33] = system: 786-0; test: Cytotoxicity against human 786-0 cells; summary of the method: as §2
[34] = system: BT-549; test: Cytotoxicity against human BT549 cells; summary of the method: as §2
[35] = system: M14; test: Cytotoxicity against human M14 cells; summary of the method: as §2
[36] = system: MDA-MB-231; test: Cytotoxicity against human MDA-MB-231 cells; summary of the method: as §2
[37] = Cytotoxicity against human OVCAR5 cells; summary of the method: as §2
[38] = system: SNB-19; test: Cytotoxicity against human SNB19 cells; summary of the method: as §2
[39] = system: ACHN; test: Cytotoxicity against human ACHN cells; summary of the method: as §2
[40] = system: A498; test: Cytotoxicity against human A498 cells; summary of the method: as §2
[41] = system: SNB-75; test: Cytotoxicity against human SNB75 cells; summary of the method: as §1
[42] = system: SK-OV-3; test: Cytotoxicity against human SKOV3 cells; summary of the method: as §2
[43] = system: MOLT-4; test: Cytotoxicity against human MOLT4 cells; summary of the method: as §2
[44] = read-out: pLC50 (the source's name) (converted)

Molecule CC1(C)[C@H](O)CC[C@@]2(C)Oc3c(O)cc(/C=C/c4cc(O)c5cc[nH]c5c4)cc3C[C@H]12 has a GI50 ([1]; UO-31) of 0.209 µM, an LC50 ([1]; UO-31) greater than 100 µM and a TGI ([1]; UO-31, read-out: pTGI (converted)) of 2 µM. It also gave a GI50 [2] of 0.617 µM, a CC50 [2, 44] of 8.13 µM and a TGI ([2]; read-out: pTGI (converted)) of 2.45 µM. It also gave a GI50 [3] of 0.219 µM, a CC50 [3, 44] greater than 100 µM and a TGI ([3]; read-out: pTGI (converted)) of 14.1 µM. For the same molecule, the GI50 [4] was 2.19 µM, the CC50 [4, 44] was 11.7 µM and the TGI ([4]; read-out: pTGI (converted)) was 4.79 µM. The GI50 [5] was 2.51 µM, the CC50 [5, 44] was 97.7 µM and the TGI ([5]; read-out: pTGI (converted)) was 22.9 µM. It also gave a GI50 [6] of 7.59 µM, a CC50 [6, 44] of 83.2 µM and a TGI ([6]; read-out: pTGI (converted)) of 27.5 µM. It also gave a GI50 [7] of 0.372 µM, a CC50 [7, 44] of 3.98 µM and a TGI ([7]; read-out: pTGI (converted)) of 1.51 µM. For the same molecule, the GI50 [8] was 1.35 µM, the LC50 [8] was greater than 100 µM and the TGI ([8]; read-out: pTGI (converted)) was 16.2 µM. It also gave a GI50 [9] of 0.631 µM, a CC50 [9, 44] greater than 100 µM and a TGI ([9]; read-out: pTGI (converted)) of 7.08 µM. For the same molecule, the GI50 [10] was 0.447 µM, the CC50 [10, 44] was 7.76 µM and the TGI ([10]; read-out: pTGI (converted)) was 1.95 µM. For the same molecule, the GI50 [11] was 0.12 µM, the LC50 [11] was 15.1 µM and the TGI ([11]; read-out: pTGI (converted)) was 0.676 µM. For the same molecule, the GI50 [12] was 7.08 µM, the CC50 [12, 44] was 95.5 µM and the TGI ([12]; read-out: pTGI (converted)) was 33.9 µM. It also gave a GI50 ([13]; OVCAR-4) of 5.01 µM, a CC50 ([13]; OVCAR-4, read-out: pLC50 (the source's name) (converted)) of 91.2 µM and a TGI ([13]; OVCAR-4, read-out: pTGI (converted)) of 42.7 µM. For the same molecule, the GI50 [14] was 0.55 µM, the CC50 [14, 44] was 6.31 µM and the TGI ([14]; read-out: pTGI (converted)) was 2.14 µM. The GI50 ([15]; OVCAR-8) was 4.79 µM, the CC50 ([15]; OVCAR-8, read-out: pLC50 (the source's name) (converted)) was greater than 100 µM and the TGI ([15]; OVCAR-8, read-out: pTGI (converted)) was 42.7 µM. It also gave a GI50 ([16]; UACC-62) of 0.617 µM, a CC50 ([16]; UACC-62, read-out: pLC50 (the source's name) (converted)) of 33.9 µM and a TGI ([16]; UACC-62, read-out: pTGI (converted)) of 6.46 µM. It also gave a GI50 [17] of 19.5 µM, a CC50 [17, 44] greater than 100 µM and a TGI ([17]; read-out: pTGI (converted)) of 75.9 µM. It also gave a GI50 [18] of 1.32 µM, a CC50 [18, 44] of 41.7 µM and a TGI ([18]; read-out: pTGI (converted)) of 7.59 µM. For the same molecule, the GI50 ([19]; HCT-15) was 0.832 µM, the CC50 ([19]; HCT-15, read-out: pLC50 (the source's name) (converted)) was greater than 100 µM and the TGI ([19]; HCT-15, read-out: pTGI (converted)) was 38 µM. For the same molecule, the GI50 [20] was 0.589 µM, the CC50 [20, 44] was 79.4 µM and the TGI ([20]; read-out: pTGI (converted)) was 26.3 µM. For the same molecule, the GI50 [21] was 3.16 µM, the CC50 [21, 44] was 39.8 µM and the TGI ([21]; read-out: pTGI (converted)) was 14.1 µM. It also gave a GI50 [22] of 0.912 µM, an LC50 (50% lethal concentration) [22] of 33.1 µM and a TGI ([22]; read-out: pTGI (converted)) of 6.46 µM. For the same molecule, the GI50 [23] was 0.263 µM, the CC50 [23, 44] was greater than 100 µM and the TGI ([23]; read-out: pTGI (converted)) was 47.9 µM. It also gave a GI50 [24] of 0.0437 µM, a CC50 [24, 44] greater than 100 µM and a TGI ([24]; read-out: pTGI (converted)) of 4.79 µM. The GI50 [25] was 1.2 µM, the LC50 [25] was 36.3 µM and the TGI ([25]; read-out: pTGI (converted)) was 5.13 µM. The GI50 [26] was 0.178 µM, the CC50 [26, 44] was 5.62 µM and the TGI ([26]; read-out: pTGI (converted)) was 1.58 µM. It also gave a GI50 [27] of 3.24 µM, a CC50 [27, 44] greater than 100 µM and a TGI ([27]; read-out: pTGI (converted)) of 31.6 µM. It also gave a GI50 [28] of 0.245 µM, an LC50 [28] of 55 µM and a TGI ([28]; read-out: pTGI (converted)) of 4.07 µM. The GI50 [29] was 1 µM, the CC50 [29, 44] was 55 µM and the TGI ([29]; read-out: pTGI (converted)) was 8.32 µM. The GI50 [30] was 0.661 µM, the CC50 [30, 44] was 51.3 µM and the TGI ([30]; read-out: pTGI (converted)) was 9.55 µM. The GI50 [31] was 0.0204 µM, the CC50 [31, 44] was 6.17 µM and the TGI ([31]; read-out: pTGI (converted)) was 0.724 µM. The GI50 [32] was 0.759 µM, the CC50 [32, 44] was 97.7 µM and the TGI ([32]; read-out: pTGI (converted)) was 21.4 µM. The GI50 [33] was 0.0457 µM, the LC50 (concentration killing 50% of cells) [33] was 12.9 µM and the TGI ([33]; read-out: pTGI (converted)) was 1.17 µM. The GI50 [34] was 0.0214 µM, the CC50 [34, 44] was 57.5 µM and the TGI ([34]; read-out: pTGI (converted)) was 5.37 µM. The GI50 [35] was 0.138 µM, the CC50 [35, 44] was 8.32 µM and the TGI ([35]; read-out: pTGI (converted)) was 0.646 µM. The GI50 [36] was 1.7 µM, the LC50 [36] was greater than 100 µM and the TGI ([36]; read-out: pTGI (converted)) was 32.4 µM. For the same molecule, the GI50 ([37]; OVCAR-5) was 17.8 µM, the CC50 ([37]; OVCAR-5, read-out: pLC50 (the source's name) (converted)) was 97.7 µM and the TGI ([37]; OVCAR-5, read-out: pTGI (converted)) was 53.7 µM. It also gave a GI50 [38] of 1.12 µM, a CC50 [38, 44] greater than 100 µM and a TGI ([38]; read-out: pTGI (converted)) of 26.9 µM. It also gave a GI50 [39] of 2.14 µM, an LC50 (concentration killing 50% of cells) [39] greater than 100 µM and a TGI ([39]; read-out: pTGI (converted)) of 30.9 µM. For the same molecule, the GI50 [40] was 0.427 µM, the CC50 [40, 44] was 46.8 µM and the TGI ([40]; read-out: pTGI (converted)) was 11.7 µM. The GI50 [41] was 0.01 µM, the CC50 [41, 44] was 56.2 µM and the TGI ([41]; read-out: pTGI (converted)) was 0.851 µM. The GI50 [42] was 1.95 µM, the LC50 [42] was greater than 100 µM and the TGI ([42]; read-out: pTGI (converted)) was 18.6 µM. For the same molecule, the GI50 [43] was 0.0437 µM, the CC50 [43, 44] was greater than 100 µM and the TGI ([43]; read-out: pTGI (converted)) was 0.617 µM.
